# Laboratory results reported in PubChem BioAssay AID720717 (ICCB-Longwood Screening Facility, Harvard Medical School, 2013).
# Several values for one entry are separate records, joined by “and”; a condition that tells them apart may be missing. Equal values may be shown once. The whole screen tested about 51,000 compounds, of which about 150 (0.29%) were called active.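 Rule for the calls: active = both repeat wells score below -2 in polarization z-score versus plate sample wells, excluding overly bright wells; inactive = the rest.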 What follows is part of a selection rich in actives, with near analogues and random picks from the rest.
# Tested on: LANA (ORF73) N-terminal peptide binding to nucleosomes, Human herpesvirus 8
# Assay: inhibitors of KSHV LANA-nucleosome binding, primary screen, biochemical, fluorescence polarization, FITC-LANA1-23, chicken nucleosomes (AID 720717)
# Details: FITC-LANA1-23 / chicken nucleosome fluorescence polarization; active compounds read low
# How it was run: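 Assay system: FITC-LANA peptide and chicken nucleosomes; input: 240 nM purified chicken nucleosomes (480 nM peptide binding sites), final; also added: 50 nM FITC-LANA1-23 probe; medium: TEN-BT buffer, pH 7.5; doses: pin-transferred compound, 100 nL; times: 10–45 min, room temperature; technique: fluorescence polarization; replication: duplicates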
row,SMILES,z-score
1,N/C(=N\O)c1cnn2c(C(F)(F)F)cc(C(F)(F)F)nc12,-0.264 (inactive)
2,CC(=O)N1CCC(N(c2ccc3c(c2)OCO3)S(=O)(=O)c2ccccc2)CC1,0.764 (inactive)
3,COc1cccc(NC(=O)c2cc(-c3cccc(OC)c3)n[nH]2)c1,-1.44 (inactive)
4,O=C(O)c1cccc2c1C(=O)N(C1CCCC1)C2,0.735 (inactive)
5,C=CCNc1nc(N)sc1C#N,0.79 (inactive)
6,O=C(CC1Nc2ccccc2NC1=O)Nc1ccccc1NC(=O)CC1Nc2ccccc2NC1=O (centres undefined),-0.867 (inactive)
7,Cc1occc1-c1nnc2n1N=C(c1ccc(-c3cc(Cl)ccc3Cl)o1)CS2,-0.0445 (inactive)
8,CC(=O)O/N=C/c1ccc(N(C)C)cc1,0.621 (inactive)
9,CCC(=O)N1CCc2cc(S(=O)(=O)NCC(OC)OC)ccc21,0.461 (inactive)
10,COc1ccc(C(c2nnnn2C(C)(C)C)N2CCN(c3ccccc3)CC2)cc1 (centres undefined),-0.537 (inactive)
11,CS(=O)(=O)C1=NSC2=NC(=O)/C(=C\c3ccco3)C(=N)N21,-0.748 (inactive)
12,CN(C)/C=C/c1nc(C(F)(F)F)c(C#N)s1,5.21 (inactive)
13,O=C(Nc1ccc(-c2cn3cccnc3n2)cc1)C1CCCC1,0.642 (inactive)
14,CCC(=O)NC1CC(=O)N(c2ccc(F)cc2)C1 (centres undefined),-0.098 (inactive)
15,CN(C)C(CNC(=O)c1cc2ccccc2oc1=O)c1ccco1 (centres undefined),-0.421 (inactive)
16,Cc1ccc(C(C(=O)NCc2ccccc2)N(C(=O)C2COc3ccccc3O2)c2cccc(O)c2)o1 (centres undefined),-0.115 (inactive)
17,Cc1cc(-c2ccc(S(=O)(=O)NC3CCCc4ccccc43)s2)n[nH]1 (centres undefined),0.15 (inactive)
18,CCCc1cc(SCC(=O)O)n2c(nc3ccccc32)c1C#N,-0.397 (inactive)
19,O=C1NN=C(Cc2ccccc2)C1CCO (centres undefined),-1.42 (inactive)
20,Cc1ccsc1/C=N/c1sc2c(c1C#N)CCCC2,-0.764 (inactive)
21,C[C@]12CCC(=O)C=C1C=CC1C2CC[C@@]2(C)C1CC[C@@]21CCC(=O)O1 (some centres undefined),0.0125 (inactive) and 0.276 (inactive)
22,O=C(NCc1ccccn1)c1ccc2c(c1)CCN2S(=O)(=O)c1ccc(Cl)cc1,-0.107 (inactive)

row,SMILES,z-score
1,COc1ccc(N(C)S(=O)(=O)c2ccc3c(c2)CC(C)N3C(=O)C2CC2)c(OC)c1 (centres undefined),-0.361 (inactive)
2,O=S(=O)(c1cnc[nH]1)N1CCN(Cc2ccccc2)CC1,-0.596 (inactive)
3,OCc1cccnc1Sc1ccccc1,0.147 (inactive)
4,O=C(Nc1ccc(Cl)cc1)c1ncoc1-c1cccs1,0.41 (inactive)
5,Cc1[nH]n(-c2ccccc2)c(=O)c1C(=O)C(F)(F)F,-0.607 (inactive)
6,COC(=O)c1ccc(NS(=O)(=O)c2cc(C(=O)OC)n(C)c2)cc1,-0.537 (inactive)
7,S=C(Cc1ccccc1)N1CCCCC1,0.211 (inactive)
8,Cn1c(=O)c2c(nc(N3CCNCC3)n2C)n(C)c1=O,0.302 (inactive)
9,CCc1c(C)nc2c(OC)cccc2c1Cl,-0.847 (inactive)
10,CN(C)CCNC(=O)c1ccc(/C=C2\SC(=S)N(C)C2=O)cc1,1.24 (inactive)
11,Nc1nc(SC23CC4CC(CC(C4)C2)C3)ns1,-1.08 (inactive)
12,Cc1ccc(C(=O)Nc2nc3ccc(S(N)(=O)=O)cc3s2)cc1C,-0.589 (inactive)
13,Cc1cc(C)c2nc(C(F)(F)F)nc(NCc3ccc4c(c3)OCO4)c2c1,2.86 (inactive)
14,Cc1ccc(Cn2cc(C(=O)Nc3cccnc3)ccc2=O)cc1,-0.673 (inactive)
15,CN(C)c1ccc(C(=S)N2CCN(c3cccc(Cl)c3)CC2)cc1,0.446 (inactive)
16,CCCNC(=O)c1cc2c(Cl)ccc3c2n1CCO3,-0.473 (inactive)
17,CCCCc1ccc(NC(=O)CC)c(C)c1,1.52 (inactive)
18,CCn1c(N2CCN(C(=O)Nc3ccc(Cl)c(C(F)(F)F)c3)CC2)nc2ccccc21,-1.36 (inactive)
19,Clc1cccc(Nc2nc3ccccc3c3nncn23)c1,-0.519 (inactive)
20,O=C(CSc1nnc(Cc2cc(=O)[nH]c(=O)[nH]2)n1-c1ccccc1)NCc1ccco1,0.726 (inactive)
21,O=C(OCc1ccccc1Cl)c1cc(=O)[nH]c2ccccc12,-1.04 (inactive)
22,Cc1cc(C)n(C(C)CC(=O)Nc2ccc(CN3CCC(C)CC3)cc2)n1 (centres undefined),-0.62 (inactive)

row,SMILES,z-score
1,COc1ccc(C(=O)N(C)C2CCCCC2)cc1,-0.539 (inactive)
2,CC(C)(Oc1ccc(Cl)cc1)C(=O)Nc1ccc2oc(-c3cccnc3)nc2c1,0.188 (inactive)
3,O=C1NN=C(c2ccccc2)C1CCO (centres undefined),-0.74 (inactive)
4,CCS(=O)(=O)N1CCCC(c2nc3c(nnn3Cc3ccc(C)cc3)c(=O)[nH]2)C1 (centres undefined),-1.1 (inactive)
5,O=C(Cn1c(=O)oc2ccccc21)NC1CCN(Cc2ccccc2)CC1,-0.221 (inactive)
6,COc1ccc(NC(=O)c2cn(-c3ccccc3)nc2SC)cc1,-0.623 (inactive)
7,O=C(CSc1ncccn1)N1CCCC1,-0.327 (inactive)
8,O=C(O)C1CCN(Cc2ccc(Cl)cc2)CC1,-0.653 (inactive)
9,COC(=O)c1nnn(-c2nonc2N)c1CN1C(=O)c2ccccc2C1=O,-0.366 (inactive)
10,COCCNC(=O)c1cccc(OC(C)C)c1,0.494 (inactive)
11,CCc1ccc2[nH]c(=O)c(CN(Cc3ccco3)C(=O)c3ccccc3)cc2c1,0.0145 (inactive)
12,CN(Cc1ccccc1)C1(O)C(=O)Nc2c(C(F)(F)F)cccc21 (centres undefined),0.254 (inactive)
13,CC1CCC(NC(=O)CCCn2ncn3c(cc4occc43)c2=O)CC1 (centres undefined),0.64 (inactive)
14,CC(C)NC(=S)N/N=C/c1ccn[nH]1,0.944 (inactive)
15,N/C(=N\OC(=O)Nc1ccccc1)c1ccno1,-0.0325 (inactive)
16,Cc1ccc(-c2nc3ccccc3[nH]2)cc1NC(=O)C(C)C,-0.762 (inactive)
17,CCCn1c(SCC(=O)N2CCCc3ccccc32)nnc1C(C)C,-2.58 (inactive)
18,CC(=O)Nc1ccc(NCC(O)Cn2ccc3ccccc32)cc1 (centres undefined),1.77 (inactive)
19,CC(CC(=O)NN)C1(O)CCCCC1 (centres undefined),0.05 (inactive)
20,Cc1ccc2cc(CN(CCN3CCCC3)C(=O)NC3CCCCC3)c(=O)[nH]c2c1C,0.448 (inactive)
